High-throughput results deposited in PubChem BioAssay by SRMLSC.
Only a selection was taken, and hits are over-represented in it overall.
H69AR growth 86K = proliferation blockers of H69AR lung cancer cells, primary screen, cell-based, human, 86K library; 85,000 tested, 6% active; H69AR lung tumor viability, ATP luminescence, 72 h; stronger effect = lower value; viability, % at 10 µM;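 active = viability at or below 40%; inactive = viability above 40%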;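 note: multidrug resistant small cell line overexpressing MRP-1 efflux transporter; 100% = mean luminescence of untreated control wells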
Fibroblast inh = antiproliferative effect on LL 47 fibroblasts – human, LL 47 cells, CellTiter-Glo luminescence, primary screen. LL 47 human lung fibroblast viability, ATP luminescence; stronger effect = lower value. viability, % at 10 µM. 85,000 tested, 1.1% active. AID 719, 2007;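 active = viability at or below 50% in the single dose screen; inactive = viability above 50%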;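 note: compound exposure lasted 72 h before the ATP readout; 100% = median luminescence of untreated cell-only wells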
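Material: Human LL 47 lung fibroblast cells | Input: 1,150 cells/well | Buffer or medium: IMEM plus 15% FBS | Compound dosing: 0.1% DMSO in all compound wells | Times: Overnight cell rest, 72 h compound treatment at 37 °C | Signal: CellTiter-Glo luminescence measuring cellular ATP | Measure: % viability versus median cells-only luminescence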
HCT116 PTEN-null = growth suppression of PTEN-null HCT116, primary screen, cell-based, CellTiter-Glo; HCT116 PTEN-null viability, 60 h; stronger effect = lower value; viability, % at 10 µM; 140,000 tested, 1.2% active; AID 827, 2007;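 active = viability at or below a set limit, 4 SD under the median of all tested compounds, cut at about 3.7% in these data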;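 note: PTEN knockout HCT116 line with beta catenin targeted HCT116 as companion control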
bCat KO growth = primary screen for growth suppressors in beta-catenin knockout HCT116 cells (colon tumor, human). 140,000 tested, 1.5% active. HCT116 beta-catenin knockout viability, CellTiter-Glo, 60 h; stronger effect = lower value. viability, % at 10 µM;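 active = viability at or under a set limit, the compound median less 4 SD, cut at about 6% in these data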;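 note: 0% = Hyamine 1622 control at 20 µM and 100% = untreated cell control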
HUVEC inhibit = inhibitors of HUVEC proliferation, primary screen, cell-based, 384-well; CellTiter-Glo luminescence, 72 h; stronger effect = lower value; viability, % at 10 µM (by protocol); 86,000 tested, 1.1% active; AID 648, 2007;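 active = viability at or below 30%; inactive = viability above 30%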;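 note: 100% = median luminescence of DMSO-only cell control wells on each plate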
* marks the source's active call; other numbers are inactive results.

What do the screens show for `COc1ccc(-c2cc(N)n(S(=O)(=O)c3c(F)c(F)c(F)c(F)c3F)n2)cc1OC`?
H69AR growth 86K: 1.4*; Fibroblast inh: 2.6*; HCT116 PTEN-null: 2.1*; bCat KO growth: 5.7*; HUVEC inhibit: 2.2*

Results for O=C(NC(Nc1nc2ccc([N+](=O)[O-])cc2s1)(C(F)(F)F)C(F)(F)F)c1cccnc1 ?
HCT116 PTEN-null: 3.0*; bCat KO growth: 2.2*

What do the screens show for `COc1ccc(-n2c(N)c(-c3nc4ccccc4n3C)sc2=S)cc1`?
HCT116 PTEN-null: 62.7; bCat KO growth: 64.5

Results for CCCCCCOC(=O)C[N+](C)(C)CCOC1CC2CCC1(C)C2(C)C (stereo not drawn) ?
HCT116 PTEN-null: 29.5; bCat KO growth: 33.7

How did Oc1ccc(CNc2ccc(F)cc2)c2cccnc12 do in these assays?
H69AR growth 86K: 55.3; Fibroblast inh: 85.2; HCT116 PTEN-null: 10.0; bCat KO growth: 11.9; HUVEC inhibit: 77.4

What do the screens show for `COc1cc(Cn2c(-c3nonc3N)nc3ccccc32)ccc1C`?
H69AR growth 86K: 17.9*; Fibroblast inh: 48.1*; HCT116 PTEN-null: 96.7; bCat KO growth: 96.3; HUVEC inhibit: 40.0

What do the screens show for `Cc1ccc(NC(=S)Nc2ccc(C(C)C)cc2)cc1S(=O)(=O)N1CCCCCC1`?
HCT116 PTEN-null: 10.4; bCat KO growth: 14.3

What do the screens show for `Cc1ccc(NCc2nc3ccccc3n2CCOc2ccccc2)cc1`?
HCT116 PTEN-null: 36.4; bCat KO growth: 29.8

What do the screens show for `CS(=O)(=O)Nc1ccc(C2=NN(S(C)(=O)=O)C(c3ccc4c(c3)OCO4)C2)cc1` (stereo not drawn)?
HCT116 PTEN-null: 81.0; bCat KO growth: 83.8

What do the screens show for `CC(C)c1ccc(C(=O)NN2C(=O)C3CCCCC3C2=O)cc1` (stereo not drawn)?
HCT116 PTEN-null: 97.5; bCat KO growth: 93.5

How did COc1ccc(-n2c(N3CCN(C)CC3)nc3sc4c(c3c2=O)CCCCC4)cc1 do in these assays?
H69AR growth 86K: 22.4*; Fibroblast inh: 62.5; HCT116 PTEN-null: 54.3; bCat KO growth: 39.5; HUVEC inhibit: 21.7*

Results for COc1ccc(C(=O)Nc2ccc(Cl)cc2C(=O)NCc2ccco2)cc1 ?
H69AR growth 86K: 28.8*; Fibroblast inh: 83.6; HCT116 PTEN-null: 72.1; bCat KO growth: 83.0; HUVEC inhibit: 62.5

What do the screens show for `O=S(=O)(CCSc1nc2ccccc2s1)c1nc2ccccc2s1`?
H69AR growth 86K: 1.5*; Fibroblast inh: 34.7*; HCT116 PTEN-null: 3.3*; bCat KO growth: 3.9*; HUVEC inhibit: 14.0*

How did CCOC(=O)c1c(C)[nH]c(C(=O)C(C)OC(=O)c2cccc(OCc3c(C)noc3C)c2)c1C (stereo not drawn) do in these assays?
H69AR growth 86K: 81.2; Fibroblast inh: 97.6; HCT116 PTEN-null: 62.6; bCat KO growth: 50.7; HUVEC inhibit: 83.1

Results for Cc1ccc(CN2CCc3c(OCC(=O)Nc4cc(C)ccc4C)cccc3C2=O)cc1 ?
HCT116 PTEN-null: 85.0; bCat KO growth: 87.9

What do the screens show for `COc1ccc(C(=O)Nc2sc3c(c2C(=O)NCc2ccco2)CCCC3)cc1OC`?
H69AR growth 86K: 35.7*; Fibroblast inh: 85.8; HCT116 PTEN-null: 75.1; bCat KO growth: 79.6; HUVEC inhibit: 67.1

What do the screens show for `CCOC(=O)C1CCN(CC(=O)Nc2cc(C)nn2-c2nc3ccccc3s2)CC1`?
H69AR growth 86K: 27.8*; Fibroblast inh: 94.4; HCT116 PTEN-null: 79.2; bCat KO growth: 75.3; HUVEC inhibit: 72.9

Results for COC(=O)C1=C(C)N(Cc2ccco2)C(=O)N[C@@H]1c1cccc(C(F)(F)F)c1 ?
HCT116 PTEN-null: 0.7*; bCat KO growth: 0.7*

Results for COc1ccc(C2NCCc3c2[nH]c2ccccc32)cc1COc1ccc(F)cc1 (stereo not drawn) ?
HCT116 PTEN-null: 0.9*; bCat KO growth: 1.2*

Results for C#CCn1c(=NC(=O)c2ccc(Cl)s2)sc2cccc(OC)c21 ?
H69AR growth 86K: 1.5*; Fibroblast inh: 61.1; HCT116 PTEN-null: 4.5; bCat KO growth: 4.4*; HUVEC inhibit: 43.6

Results for N#CC(C#N)=C1C=CC=CN1/C(=C\c1ccco1)C(=O)c1ccccc1 ?
HCT116 PTEN-null: 1.8*; bCat KO growth: 1.9*

How did O=c1ccn(Cc2ccc(F)cc2)c2ccnc(C(F)(F)F)c12 do in these assays?
HCT116 PTEN-null: 86.2; bCat KO growth: 87.8

Results for CC(C)NC[C@@H](O)c1ccc(O)c(O)c1 ?
HCT116 PTEN-null: 86.0; bCat KO growth: 74.6

How did CCOC(=O)c1sc(/N=C/c2ccc(O)cc2O)cc1C do in these assays?
HCT116 PTEN-null: 93.0; bCat KO growth: 90.2

How did Cc1ccc(N2C(N)=C(C#N)C(c3ccsc3)C3=C2CC(C)(C)CC3=O)cc1 (stereo not drawn) do in these assays?
H69AR growth 86K: 48.1; Fibroblast inh: 86.6; HCT116 PTEN-null: 75.5; bCat KO growth: 74.7; HUVEC inhibit: 83.6

What do the screens show for `O=C(C[n+]1ccc(-c2nnc3n2CCC3)cc1)c1ccc(Cl)c(Cl)c1`?
HCT116 PTEN-null: 103.1; bCat KO growth: 94.5

What do the screens show for `COc1cc(S(=O)(=O)N2CCN=C2c2ccccc2)ccc1F`?
H69AR growth 86K: 23.1*; Fibroblast inh: 92.4; HCT116 PTEN-null: 27.2; bCat KO growth: 36.0; HUVEC inhibit: 65.5

Results for O=[N+]([O-])c1ccc(Oc2cccc(Br)c2)c2ccncc12 ?
H69AR growth 86K: 18.4*; Fibroblast inh: 84.1; HCT116 PTEN-null: 8.8; bCat KO growth: 12.5; HUVEC inhibit: 76.6

Results for CCOC(=O)Cc1csc(Nc2ccc(Cl)cc2)n1 ?
HCT116 PTEN-null: 85.6; bCat KO growth: 87.9

Results for COc1ccc(-c2cc(-c3ccc(C)cc3)nc(SCc3nnc(-c4ccccc4)o3)c2C#N)cc1OC ?
HCT116 PTEN-null: 1.3*; bCat KO growth: 1.5*

Results for CCOc1ccc(OCC)c(-c2c(=O)n(OCc3ccc(C(C)(C)C)cc3)c3ccccc3[n+]2[O-])c1 ?
HCT116 PTEN-null: 72.0; bCat KO growth: 74.2

Results for COc1cccc(NC(=S)N2CCN(Cc3ccccc3)CC2)c1 ?
HCT116 PTEN-null: 100.0; bCat KO growth: 95.0

Results for CCOc1ccc(Nc2cc(C)nc(-n3nc(C)cc3C)n2)cc1 ?
HCT116 PTEN-null: 15.3; bCat KO growth: 20.5
